GASC1 inh – KDM4C (human) demethylase inhibition; Q9H3R0; GST-KDM4C 2-372, H3K9me3 peptide, LANCE TR-FRET; inhibition, % at 12.5 µM; 0.15% of 96,000 active; AID 720574;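 active means mean replicate inhibition above about 25%, with at least 55% of replicates also reaching it, limit read from the data, passing the limit was not always enough; inconclusive means only one of those two conditions met; inactive means neither condition met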
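Test system – GST-tagged GASC-1 (JMJD2C) catalytic fragment, aa 2-372 · Medium – HEPES buffer, pH 7.5, plus ascorbate · Reagent – H3K9me3 peptide with Fe(II)/2OG · Compound – one test concentration per compound · Timing – 30 min reaction, 60 min detection, RT · Technique – TR-FRET with Eu antibody and ULight streptavidin, EDTA stop · Read-out basis – inhibition from TR-FRET ratio decrease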
T cruzi growth-1 – inhibitors of T. cruzi proliferation. T. cruzi beta-gal in NIH3T3, GalScreen luminescence, 90 h. inhibition, % at 8.34 µM. 5.9% of 77,000 active. AID 624255;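 active means mean inhibition above about 93%, with at least 55% of replicates each passing it, limit read from the data, passing the limit was not always enough; inconclusive means only one of those two conditions holds; inactive means neither condition holds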
IDH1 mut inh – inhibitors of human IDH1 R132H; IDH1 R132H reductase, diaphorase/resazurin fluorescence, 60 min; inhibition, % at 10 µM; 0.18% of 70,000 active; AID 624101; in the data active means inhibition above about 34%; inconclusive means no clear call, values can overlap the other calls; inactive means below about 11%
Target sequence (O75874 whole entry R132H): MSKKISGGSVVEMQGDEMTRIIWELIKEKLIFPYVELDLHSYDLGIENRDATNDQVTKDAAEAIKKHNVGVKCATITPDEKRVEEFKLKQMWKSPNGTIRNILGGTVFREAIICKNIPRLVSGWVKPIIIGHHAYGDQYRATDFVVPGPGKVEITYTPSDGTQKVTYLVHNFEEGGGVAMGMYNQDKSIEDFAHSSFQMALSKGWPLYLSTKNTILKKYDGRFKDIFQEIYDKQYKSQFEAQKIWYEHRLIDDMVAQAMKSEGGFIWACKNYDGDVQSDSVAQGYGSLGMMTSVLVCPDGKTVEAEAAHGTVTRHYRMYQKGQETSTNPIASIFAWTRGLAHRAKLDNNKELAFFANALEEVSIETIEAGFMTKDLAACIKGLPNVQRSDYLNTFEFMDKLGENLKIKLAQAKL
T cruzi growth-2 – inhibitors of T. cruzi proliferation. shares compounds with T cruzi growth-1. T. cruzi beta-gal in NIH3T3, GalScreen luminescence, 90 h. inhibition, % at 8.35 µM. 72% of 5,600 active. AID 651739;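 active means mean replicate inhibition above about 95% and at least 55% of replicates individually reaching it, limit read from the data; inconclusive means only one of the two criteria is met; inactive means neither criterion is met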
T cruzi growth-3 – blocks T. cruzi growth in NIH3T3 host cells; AID 651740; shares compounds with T cruzi growth-1; 21% of 5,600 active; T. cruzi beta-gal in NIH3T3, GalScreen luminescence, 90 h; inhibition, % at 2.09 µM;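 active means mean inhibition above about 95%, with at least 55% of replicates also reaching it, limit read from the data; inconclusive means meets just one of the two conditions; inactive means meets neither condition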
NIH3T3 tox – kills mouse NIH/3T3 fibroblasts; shares compounds with T cruzi growth-1; NIH/3T3 viability, CellTiter-Glo ATP luminescence, 90 h; cytotoxicity (signal decrease), % at 8.35 µM; 14% of 5,600 active; AID 651742;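 active means mean signal decrease across replicates above about 35% based on untreated-well scatter, with enough replicates individually passing, limit read from the data; inconclusive means no rule stated though some were filed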
3T3 cytotox 2 – kills mouse NIH/3T3 fibroblasts. shares compounds with T cruzi growth-1. NIH/3T3 viability, CellTiter-Glo ATP luminescence, 90 h. inhibition, % at 24.9 µM. 56% of 5,600 active;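 active means mean loss of cell viability signal at or above a set limit, and enough replicates individually reaching it; inconclusive means meets only the mean limit or only the replicate share; inactive means meets neither condition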
Numbers stand for hits. This excerpt belongs to a sample that is enriched for hits.

`C[C@H](CO)N1C[C@H](C)[C@H](CN(C)S(=O)(=O)c2ccc(F)cc2)Oc2cc(C#Cc3ccncc3)ccc2S1(=O)=O` gave GASC1 inh inactive, T cruzi growth-1 114, IDH1 mut inh inactive, T cruzi growth-2 inactive, T cruzi growth-3 inactive, NIH3T3 tox inconclusive and 3T3 cytotox 2 65.
C[C@H]1CN([C@@H](C)CO)S(=O)(=O)c2ccc(-c3ccc(C#N)cc3)cc2O[C@@H]1CN(C)C(=O)Nc1cc(F)ccc1F was read as GASC1 inh inactive, T cruzi growth-1 108, IDH1 mut inh inactive, T cruzi growth-2 inactive, T cruzi growth-3 inactive, NIH3T3 tox inactive and 3T3 cytotox 2 75.
`COC(=O)c1cc(C)sc1NC(=S)Nc1cnn(C)c1C(N)=O` gave IDH1 mut inh inactive.
For C[C@H](CO)N1C[C@H](C)[C@@H](CN(C)S(=O)(=O)c2ccccc2F)Oc2cc(C#Cc3cccc(F)c3)ccc2S1(=O)=O the results were GASC1 inh inactive, T cruzi growth-1 107, IDH1 mut inh inactive, T cruzi growth-2 99, T cruzi growth-3 116, NIH3T3 tox inactive and 3T3 cytotox 2 43.
For Cn1c(SCC(=O)Nc2ccccc2C(F)(F)F)nnc1-c1ccco1 the results were IDH1 mut inh inactive.
Screening COCC(=O)N1CC[C@H]2[C@@H]1c1cc(-c3ccccc3)ccc1N(C)[C@H]2CO returned GASC1 inh inactive and T cruzi growth-1 inactive.
Screening Cc1cccc(C(C)C)c1NC(=O)CN(C1CCCCC1)S(C)(=O)=O returned IDH1 mut inh inactive.
Screening CO[C@@H](CN(C)S(=O)(=O)c1cccc(Cl)c1)[C@@H](C)CN([C@@H](C)CO)S(=O)(=O)c1ccc(Cl)cc1 returned GASC1 inh inactive, T cruzi growth-1 104.4, IDH1 mut inh inactive, T cruzi growth-2 98.5, T cruzi growth-3 inactive, NIH3T3 tox inconclusive and 3T3 cytotox 2 66.8.
O=C(C[C@H]1CC[C@H]2[C@@H](COC[C@@H](O)CN2C(=O)Nc2ccc(Cl)c(Cl)c2)O1)NCc1ccccc1 was read as GASC1 inh inactive and T cruzi growth-1 inactive.
Screening CCNC(=O)C[C@@H]1CC[C@H]2[C@@H](COc3ccc(NC(=O)Cc4ccccc4)cc3C(=O)N2C)O1 returned GASC1 inh inactive, T cruzi growth-1 105, T cruzi growth-2 104, T cruzi growth-3 inactive, NIH3T3 tox inactive and 3T3 cytotox 2 inactive.
For COc1ccc(CCN=C2CCc3ccccc3N2)cc1OC the results were IDH1 mut inh inactive.
For O=C(c1cccc(F)c1)N1CCCCN2[C@H](C1)[C@H](c1ccc(/C=C/c3ccccc3)cc1)[C@@H]2CO the results were GASC1 inh inactive, T cruzi growth-1 110.2, T cruzi growth-2 inconclusive, T cruzi growth-3 inactive, NIH3T3 tox inactive and 3T3 cytotox 2 103.4.
Screening C[C@H]1CN([C@@H](C)CO)S(=O)(=O)c2ccc(/C=C/c3ccccc3)cc2O[C@@H]1CN(C)Cc1cccnc1 returned T cruzi growth-1 inactive and IDH1 mut inh inactive.
For CCNS(=O)(=O)c1ccc(NC(=O)c2cc(-c3ccncc3)nc3c(C)c(Cl)ccc23)cc1 the results were IDH1 mut inh inactive.
For CCCN(C)C[C@H]1Oc2cc(C#Cc3ccccc3OC)ccc2S(=O)(=O)N([C@@H](C)CO)C[C@H]1C the results were GASC1 inh inactive, T cruzi growth-1 97, IDH1 mut inh inactive, T cruzi growth-2 106, T cruzi growth-3 inactive, NIH3T3 tox inactive and 3T3 cytotox 2 105.
`COCC#Cc1ccc([C@H]2[C@H]3CN(Cc4cncnc4)CCCCN3[C@H]2CO)cc1` gave GASC1 inh inactive and T cruzi growth-1 inactive.
CN1C(=O)c2cc(NC(=O)Cc3cccs3)ccc2OC[C@@H]2O[C@@H](CC(=O)N[C@H]3CCN(Cc4ccccc4)C3)CC[C@@H]21 was read as GASC1 inh inactive, T cruzi growth-1 inconclusive, T cruzi growth-2 inactive, T cruzi growth-3 inactive, NIH3T3 tox inactive and 3T3 cytotox 2 inactive.
